Experimental data reported in publication PMC3915044 (Integrative biology : quantitative biosciences from nano to …, 2013).
Entries after “also recorded” stand apart in the source; their conditions may differ. One block for each compound: values may come before it.

Columns and labels:
MCF-7/ADR cells [1] = assay: Subcellular localization by fluorescence microscopy; type: cell-based, human
CL1-0 cells [2] = assay: Flow cytometry of fluorescence intensity; type: cell-based, human
Outline: (§1)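 CL1-0 and MRC-5 cells were loaded with 1 µM carbazole dication for 5 h and exposed to 0, 0.5 or 1 mM lysosomotropic agent. Mean fluorescence was taken at 564–606 nm with 488 nm excitation and expressed as a ratio across treatments; three independent experiments.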

CL1-0 cells [3] = assay: Subcellular localization by epi-fluorescence/confocal microscopy; type: cell-based, human; details: for subcellular localization (nucleus versus mitochondria): CL1-0 human lung cancer cells, fluorescence microscopy
MRC-5 cells [4] = assay: Flow cytometry of fluorescence intensity; type: cell-based, human; details: MRC-5, LeuLeuOMe treatment
Outline: as §1

MCF-7/ADR cells [5] = assay: Flow cytometry of relative fluorescence changes; type: cell-based, human; details: for relative fluorescence change upon verapamil: 50 µM verapamil (P-glycoprotein inhibition); for relative fluorescence change upon LeuLeuOMe: 0.5 mM LeuLeuOMe
MRC-5 cells [6] = assay: Subcellular localization by epi-fluorescence/confocal microscopy; type: cell-based, human
MCF-7 cells = assay: Subcellular localization by fluorescence microscopy; type: cell-based, human; details: drug-sensitive MCF-7, 5 µM BMVC
normal and cancer cells = assay: Low temperature; type: cell-based; details: incubation at 4°C, energy-dependent mechanisms inhibited
Outline: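 Cells were precooled at 4°C for 1 h to block energy-dependent uptake, then incubated with 1 µM test compound for 1 h. Cells were co-stained for 10 min with 1 ng ml−1 Hoechst 33342 (membrane-permeant) or Hoechst 33258 (impermeant) as controls. Imaging was by epi-fluorescence microscopy.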

[7] = system: primary human normal foreskin fibroblast cell line (BJ); assay: Cytoplasmic microinjection; type: cell-based; details: BJ cells, 5 min after injection
Outline: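 BJ primary foreskin fibroblasts were grown on glass coverslips in EMEM with 10% FBS. At 37°C, the cytoplasm was co-microinjected with 170 µM test compound and 2.5 mg ml−1 Texas Red 70-kDa dextran, which cannot cross nuclear pores. After 5 min incubation, cells were moved to fresh CO2-independent medium and imaged live.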

[8] = Lipophilicity, n-octanol/water partition; type: physicochemical
Outline: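 Shake-flask method: n-octanol and water were premixed and left overnight. Test compound was added to the aqueous phase at 500 µM and mixed with an equal volume of n-octanol. Absorbance was measured in each phase, and log P was calculated as log[Ao/Aw].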

CL1-0 cells [9] = assay: Lysosomal membrane permeabilization; type: cell-based, human
MRC-5 cells [10] = assay: Lysosomal membrane permeabilization; type: cell-based, human
normal cells = assay: Effect of lysosomal pH-raising agents on nuclear fluorescence of BMVC; type: cell-based; details: agents raise internal pH of lysosomes
MCF-7/ADR cells [11] = assay: Cytotoxicity of doxorubicin; type: cell-based; details: Homo sapiens, NCI/ADR-RES, read-out: cytotoxicity IC50

Structure (SMILES): C[n+]1ccc(C=Cc2ccc3[nH]c4ccc(C=Cc5cc[n+](C)cc5)cc4c3c2)cc1.[I-].[I-] [BMVC, 3,6-bis(1-methyl-4-vinylpyridinium) carbazole diiodide]
- nuclear fluorescence upon LeuLeuOMe treatment (MCF-7/ADR cells [1]; MCF-7/ADR, LeuLeuOMe, confocal microscopy): increased nuclear BMVC fluorescence
- subcellular localization / lysosomal retention (MCF-7/ADR cells [1]; drug-resistant MCF-7/ADR): localized to the lysosomes; also recorded: retained in the lysosomes
- time-dependent fluorescent intensity (CL1-0 cells [2]; 1 µM BMVC, flow cytometry, CL1-0 compared with MRC-5): significantly higher in CL1-0 than in MRC-5 cells
- BMVC fluorescence change after LeuLeuOMe (CL1-0 cells [2]; CL1-0, LeuLeuOMe treatment): small increase in BMVC fluorescence
- lysosomal retention / co-localization with LysoTracker (CL1-0 cells [3]; CL1-0 cancer cells, confocal microscopy): partially colocalized with MitoTracker red, but not LysoTracker red
- subcellular localization (nucleus versus mitochondria) (CL1-0 cells [3]): strong fluorescent signal was observed in the nuclei; also recorded: localize to the nuclei to a greater extent than the mitochondria
- fluorescent signal in cancer cell nuclei upon DNase treatment (CL1-0 cells [3]; fixed CL1-0 cells, DNase): dramatically reduced
- fluorescent signal in cancer cell nuclei upon RNase treatment (CL1-0 cells [3]; fixed CL1-0 cells, RNase): moderately reduced
- BMVC fluorescence intensity change after LeuLeuOMe (MRC-5 cells [4]): increase in the fluorescence intensity
- relative fluorescence change upon verapamil (MCF-7/ADR cells [5]): without affecting BMVC fluorescence
- relative fluorescence change upon LeuLeuOMe (MCF-7/ADR cells [5]): more than tenfold
- BMVC fluorescence localization after LeuLeuOMe (MRC-5 cells [6]; MRC-5, 5 µM BMVC 24 h then LeuLeuOMe 0.5 mM 1 h): can be detected in the nucleus
- nuclear fluorescence in fixed and permeabilized cells (MRC-5 cells [6]; MRC-5 fixed and permeabilized (4% formaldehyde, 0.1% Triton X-100)): strong BMVC fluorescence similar to that in CL1-0 cells
- lysosomal retention / co-localization with LysoTracker (MRC-5 cells [6]; MRC-5 normal lung cells, confocal microscopy): colocalized with LysoTracker red but not MitoTracker red
- nuclear fluorescence (MRC-5 cells [6]; MRC-5 normal lung cells, fluorescence microscopy): no fluorescence was observed in the nuclei
- subcellular localization (MCF-7 cells): released from the lysosomes and entered the nucleus
- fluorescence detected in cells at 4°C (uptake) (normal and cancer cells): not detected
- localization after microinjection into the cytoplasm [7]: rapidly accumulated in the nuclei

- lipophilicity (log P), in words [8]: lower lipophilicity
Structure (SMILES): C[n+]1ccc(/C=C/c2ccc3c(c2)c2cc(/C=C/c4cc[n+](C)cc4)ccc2n3CCOCCOCCOCC[N+]2(C)CCCCC2)cc1.[I-].[I-].[I-] [BMVC-8C3O]
- subcellular localization (nucleus versus mitochondria) (CL1-0 cells [3]): localized to both the nucleus and the mitochondria

Structure (SMILES): CN1CCN(c2ccc3[nH]c(-c4ccc5[nH]c(-c6ccc(O)cc6)nc5c4)nc3c2)CC1 [Hoechst 33258]
- fluorescence detected in cells at 4°C (uptake) (normal and cancer cells): not detected

Structure (SMILES): CCOc1ccc(-c2nc3ccc(-c4nc5ccc(N6CCN(C)CC6)cc5[nH]4)cc3[nH]2)cc1 [Hoechst 33342]
- fluorescence detected in cells at 4°C (uptake) (normal and cancer cells): readily detected in the cells

Structure (SMILES): COC(=O)[C@H](CC(C)C)NC(=O)[C@@H](N)CC(C)C [LeuLeuOMe, L-leucyl-L-leucine methyl ester]
- lysosomal membrane permeabilization (CL1-0 cells [9]): increases lysosomal membrane permeabilization
- lysosomal membrane permeabilization (MRC-5 cells [10]): increases lysosomal membrane permeabilization

Structure (SMILES): Cl.N [NH4Cl, ammonium chloride]
- effect on nuclear fluorescence of BMVC (normal cells): increased nuclear fluorescence of BMVC

Structure (SMILES): CCN(CC)CCCC(C)Nc1ccnc2cc(Cl)ccc12 (centres unmarked) [chloroquine]
- effect on nuclear fluorescence of BMVC (normal cells): increased nuclear fluorescence of BMVC

Structure (SMILES): COc1cccc2c1C(=O)c1c(O)c3c(c(O)c1C2=O)C[C@@](O)(C(=O)CO)C[C@@H]3O[C@H]1C[C@H](N)[C@H](O)[C@H](C)O1 [doxorubicin, reference compound]
- IC50 (MCF-7/ADR cells [11]): ≥ 20 µM
- relative fluorescence change upon verapamil (MCF-7/ADR cells [5]): increased twofold
- relative fluorescence change upon LeuLeuOMe (MCF-7/ADR cells [5]): no difference in doxorubicin fluorescence
